In ChEMBL document CHEMBL4229571, “Development of 13H-benzo[f]chromeno[4,3-b][1,7]naphthyridines and their salts as potent cytotoxic agents and topoisomerase I/IIα inhibitors” (2018):
Several values for one entry are separate records, joined by “and”; a condition that tells them apart may be missing. Identical values can stand only once.

Experiments:
NUGC-3 = test: Cytotoxicity against human NUGC3 cells assessed as growth inhibition after 72 hrs by SRB assay; assay type: functional
Method in brief: (§1)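 SRB assay per NCI protocol: 2 × 10^3 cells/well seeded, compounds in DMSO/media added next day (day 0) in quadruplicate at 1 nM–10 μM final, DMSO <0.1%. After 72 h, TCA fixation overnight at 4°C, 0.4% SRB 1 h, dye dissolved in 10 mM Tris, A690 read; day 0 absorbance subtracted. GI50 = concentration giving 50% drop in net growth, mean of three experiments.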

NCI-H23 = test: Cytotoxicity against human NCI-H23 cells assessed as growth inhibition after 72 hrs by SRB assay; assay type: functional; method in brief: as §1
PC-3 = test: Cytotoxicity against human PC3 cells assessed as growth inhibition after 72 hrs by SRB assay; assay type: functional; method in brief: as §1
HCT-15 = test: Cytotoxicity against human HCT15 cells assessed as growth inhibition after 72 hrs by SRB assay; assay type: functional; method in brief: as §1
ACHN = test: Cytotoxicity against human ACHN cells assessed as growth inhibition after 72 hrs by SRB assay; assay type: functional; method in brief: as §1
MDA-MB-231 = test: Cytotoxicity against human MDA-MB-231 cells assessed as growth inhibition after 72 hrs by SRB assay; assay type: functional; method in brief: as §1
[1] = target: T1, DNA topoisomerase 1 (Homo sapiens) (UniProt P11387); test: Inhibition of recombinant human DNA topoisomerase 1 at 100 uM using supercoiled pBR322 DNA as substrate after 30 mins by densitometric analysis relative to control
T1 sequence (whole entry): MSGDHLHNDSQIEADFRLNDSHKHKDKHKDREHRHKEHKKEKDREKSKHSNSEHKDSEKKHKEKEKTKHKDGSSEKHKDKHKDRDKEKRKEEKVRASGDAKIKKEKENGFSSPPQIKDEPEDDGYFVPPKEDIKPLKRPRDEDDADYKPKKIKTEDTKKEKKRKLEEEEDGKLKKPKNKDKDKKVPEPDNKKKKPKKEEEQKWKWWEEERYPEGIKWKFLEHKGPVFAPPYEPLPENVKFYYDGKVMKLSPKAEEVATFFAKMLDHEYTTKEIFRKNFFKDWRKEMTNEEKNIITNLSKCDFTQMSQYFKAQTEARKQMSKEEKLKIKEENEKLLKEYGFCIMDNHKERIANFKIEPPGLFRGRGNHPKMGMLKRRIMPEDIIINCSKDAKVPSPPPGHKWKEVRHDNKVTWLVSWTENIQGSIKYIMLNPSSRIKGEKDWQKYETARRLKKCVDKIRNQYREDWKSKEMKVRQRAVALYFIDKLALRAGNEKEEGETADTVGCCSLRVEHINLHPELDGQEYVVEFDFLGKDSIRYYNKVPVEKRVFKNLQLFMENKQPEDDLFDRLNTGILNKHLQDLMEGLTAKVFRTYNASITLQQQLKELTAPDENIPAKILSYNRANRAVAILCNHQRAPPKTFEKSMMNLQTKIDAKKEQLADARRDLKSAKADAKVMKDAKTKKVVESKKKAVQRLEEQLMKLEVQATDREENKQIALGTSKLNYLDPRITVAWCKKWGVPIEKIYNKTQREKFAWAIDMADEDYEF
Method in brief: (§2)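 Relaxation of 100 ng supercoiled pBR322 by 1 unit recombinant human topo I, 37 °C for 30 min, in 10 mM Tris-HCl pH 7.9, 150 mM NaCl, 0.1% BSA, 1 mM spermidine, 5% glycerol. Stopped with sarcosyl solution, run on 1% agarose/TAE at 15 V for 7 h, ethidium bromide stained, bands quantified by densitometry. Camptothecin as positive control. Compounds first screened at 100 μM; those over 30% inhibition retested at 20 μM.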

[2] = target: DNA topoisomerase 2-alpha (Homo sapiens) (UniProt P11388); test: Inhibition of recombinant human DNA topoisomerase 2-alpha at 100 uM using supercoiled pBR322 DNA as substrate after 30 mins by densitometric analysis relative to control
Method in brief: (§3)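 200 ng supercoiled pBR322 with 4 units human topo IIα, 30 min at 30 °C, in 10 mM Tris–HCl pH 7.9, 50 mM NaCl, 5 mM MgCl2, 1 mM EDTA, 1 mM ATP, 15 μg/mL BSA. Stopped with EDTA, run on 1% agarose/TAE at 60 V for 1 h, bands quantified by densitometry. Etoposide as positive control. Screening at 100 μM; above 30% inhibition, retested at 20 μM.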

[3] = target: T1, DNA topoisomerase 1 (Homo sapiens); test: Potency index, ratio of test compound activity to camptothecin activity for recombinant human DNA topoisomerase 1 at 100 uM
[4] = target: T1, DNA topoisomerase 1 (Homo sapiens); test: Inhibition of recombinant human DNA topoisomerase 1 at 20 uM using supercoiled pBR322 DNA as substrate after 30 mins by densitometric analysis relative to control; method in brief: as §2
[5] = target: DNA topoisomerase 2-alpha (Homo sapiens) (UniProt P11388); test: Potency index, ratio of test compound activity to etoposide activity for recombinant human DNA topoisomerase 2-alpha at 20 uM
[6] = target: DNA topoisomerase 2-alpha (Homo sapiens) (UniProt P11388); test: Inhibition of recombinant human DNA topoisomerase 2-alpha at 20 uM using supercoiled pBR322 DNA as substrate after 30 mins by densitometric analysis relative to control; method in brief: as §3

Sequence of DNA topoisomerase 2-alpha (Homo sapiens) (P11388 whole entry): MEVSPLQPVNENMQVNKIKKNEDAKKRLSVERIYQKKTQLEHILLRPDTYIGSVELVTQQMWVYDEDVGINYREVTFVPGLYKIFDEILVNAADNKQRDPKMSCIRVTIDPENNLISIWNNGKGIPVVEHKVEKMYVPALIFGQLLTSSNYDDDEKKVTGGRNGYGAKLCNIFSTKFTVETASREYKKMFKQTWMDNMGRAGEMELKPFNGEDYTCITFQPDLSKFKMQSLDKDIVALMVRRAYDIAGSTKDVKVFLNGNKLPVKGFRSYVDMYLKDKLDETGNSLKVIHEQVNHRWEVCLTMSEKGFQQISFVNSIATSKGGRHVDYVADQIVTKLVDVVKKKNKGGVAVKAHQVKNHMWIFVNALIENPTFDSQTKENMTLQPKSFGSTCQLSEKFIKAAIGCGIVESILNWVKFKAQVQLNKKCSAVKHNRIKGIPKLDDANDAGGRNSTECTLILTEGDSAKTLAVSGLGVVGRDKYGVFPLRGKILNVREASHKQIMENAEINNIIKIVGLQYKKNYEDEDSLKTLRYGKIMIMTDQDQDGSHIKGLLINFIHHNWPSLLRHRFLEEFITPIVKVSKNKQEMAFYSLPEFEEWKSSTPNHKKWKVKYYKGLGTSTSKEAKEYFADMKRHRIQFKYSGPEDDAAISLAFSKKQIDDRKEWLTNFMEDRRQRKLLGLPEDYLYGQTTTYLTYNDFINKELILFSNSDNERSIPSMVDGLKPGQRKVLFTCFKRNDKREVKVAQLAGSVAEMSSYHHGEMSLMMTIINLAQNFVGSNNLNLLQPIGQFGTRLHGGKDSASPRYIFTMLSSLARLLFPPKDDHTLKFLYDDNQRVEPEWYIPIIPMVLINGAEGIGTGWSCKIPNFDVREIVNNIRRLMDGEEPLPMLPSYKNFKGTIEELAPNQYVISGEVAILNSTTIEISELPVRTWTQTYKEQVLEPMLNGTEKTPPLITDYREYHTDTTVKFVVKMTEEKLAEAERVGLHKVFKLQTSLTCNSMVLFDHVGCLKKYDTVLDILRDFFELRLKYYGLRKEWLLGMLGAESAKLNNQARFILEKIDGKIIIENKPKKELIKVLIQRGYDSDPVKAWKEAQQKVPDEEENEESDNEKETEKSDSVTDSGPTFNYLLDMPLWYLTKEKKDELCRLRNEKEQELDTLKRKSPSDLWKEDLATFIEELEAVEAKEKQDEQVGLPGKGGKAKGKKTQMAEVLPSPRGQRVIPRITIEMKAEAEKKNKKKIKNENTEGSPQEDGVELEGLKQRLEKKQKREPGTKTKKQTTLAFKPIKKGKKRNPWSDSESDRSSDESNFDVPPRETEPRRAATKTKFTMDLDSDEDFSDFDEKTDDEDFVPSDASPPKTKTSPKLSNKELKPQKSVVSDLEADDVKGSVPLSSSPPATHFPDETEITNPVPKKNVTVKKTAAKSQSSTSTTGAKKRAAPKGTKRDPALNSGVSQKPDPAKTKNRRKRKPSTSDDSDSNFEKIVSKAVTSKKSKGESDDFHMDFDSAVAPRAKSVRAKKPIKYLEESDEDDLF

Structure (SMILES) | GI50 (NUGC-3; Homo sapiens, NUGC-3, 72 h) [µM] | GI50 (NCI-H23; Homo sapiens, NCI-H23, 72 h) [µM] | GI50 (PC-3; Homo sapiens, PC-3, 72 h) [µM] | GI50 (HCT-15; Homo sapiens, HCT-15, 72 h) [µM] | GI50 (ACHN; Homo sapiens, ACHN, 72 h) [µM] | GI50 (MDA-MB-231; Homo sapiens, MDA-MB-231, 72 h) [µM] | further results
Cc1c2c(nc3cnc4ccccc4c13)-c1cc(Cl)cc(Cl)c1OC2 | > 10 | > 10 | > 10 | > 10 | > 10 | > 10 | –
Brc1ccc2c(c1)-c1nc3cnc4ccccc4c3cc1CO2 | > 10 | > 10 | > 10 | > 10 | > 10 | > 10 | –
CC(C)(C)c1cc2c(c(C(C)(C)C)c1)OCc1cc3c(cnc4ccccc43)nc1-2 | > 10 | > 10 | > 10 | > 10 | > 10 | > 10 | –
Clc1ccc2c(c1)-c1nc3cnc4ccccc4c3cc1CO2 [listing 1 of 3 here] | 2.21 | 1.19 | 1.5 | 1.57 | – | – | GI50 (ACHN): 2.56 µM; GI50 (MDA-MB-231): 2.72 µM
Cc1c2c(nc3cnc4ccccc4c13)-c1cc(Br)ccc1OC2 | > 10 | > 10 | > 10 | > 10 | > 10 | > 10 | –
Cc1ccc2c(c1)-c1nc3cnc4ccccc4c3c(C)c1CO2 | > 10 | > 10 | > 10 | > 10 | > 10 | > 10 | –
Cc1ccc2c(c1)-c1nc3cnc4ccccc4c3cc1CO2 | > 10 | > 10 | > 10 | > 10 | > 10 | > 10 | –
Cc1c2c(nc3cnc4ccccc4c13)-c1cc(C(C)(C)C)cc(C(C)(C)C)c1OC2 | > 10 | > 10 | > 10 | > 10 | > 10 | > 10 | –
c1ccc2c(c1)OCc1cc3c(cnc4ccccc43)nc1-2 | > 10 | > 10 | > 10 | > 10 | > 10 | > 10 | –
Cc1c2c(nc3cnc4ccccc4c13)-c1c(ccc3ccccc13)OC2 | > 10 | > 10 | > 10 | > 10 | > 10 | > 10 | –
COc1cccc2c1OCc1c-2nc2cnc3ccccc3c2c1C [listing 1 of 3 here] | 2.62 | 1.56 | 1.61 | 1.79 | 2.19 | 1.52 | –
COc1cccc2c1OCc1c-2nc2cnc3ccccc3c2c1C [listing 2 of 3 here] | – | – | – | – | – | – | GI50 (NUGC-3): 1.56 µM; GI50 (NCI-H23): 2.39 µM; GI50 (PC-3): 2.06 µM; GI50 (HCT-15): 1.29 µM; GI50 (ACHN): 2.01 µM; GI50 (MDA-MB-231): 1.67 µM
Cc1ccc(-c2c3c(nc4cnc5ccccc5c24)-c2ccccc2OC3)cc1 [listing 1 of 3 here] | 3.85 | – | – | 4.23 | 2.4 | – | GI50 (NCI-H23): > 10 µM; GI50 (PC-3): 5.02 µM; GI50 (MDA-MB-231): 5.62 µM
Clc1ccc2c(c1)-c1nc3cnc4ccccc4c3cc1CO2 [listing 2 of 3 here] | – | – | – | – | – | – | inhibition [1]: 1.7% and 12.3%; inhibition [2]: 0%
COc1cccc2c1OCc1c-2nc2cnc3ccccc3c2c1C [listing 3 of 3 here] | – | – | – | – | – | – | inhibition [1]: 14.4% and 10.2%; inhibition [2]: 0% and 23.5%
Cc1ccc(-c2c3c(nc4cnc5ccccc5c24)-c2ccccc2OC3)cc1 [listing 2 of 3 here] | – | – | – | – | – | – | GI50 (NUGC-3): 2.7 µM; GI50 (NCI-H23): 2.06 µM; GI50 (PC-3): 1.53 µM; GI50 (HCT-15): 2.71 µM; GI50 (ACHN): 2.28 µM; GI50 (MDA-MB-231): 1.79 µM
Fc1ccc2c(c1)-c1nc3cnc4ccccc4c3cc1CO2 [listing 1 of 3 here] | – | – | – | – | – | – | inhibition [2]: 14.5% and 12.2%; Ratio [3]: 1.32; inhibition [4]: 4.2%
COc1ccc(Br)c2c1OCc1c-2nc2cnc3ccccc3c2c1C | > 10 | > 10 | > 10 | > 10 | > 10 | > 10 | –
Fc1ccc2c(c1)-c1nc3cnc4ccccc4c3cc1CO2 [listing 2 of 3 here] | – | – | – | – | – | – | GI50 (NUGC-3): 1.37 µM; GI50 (NCI-H23): 1.03 µM; GI50 (PC-3): 1.27 µM; GI50 (HCT-15): 1.56 µM; GI50 (ACHN): 1 µM; GI50 (MDA-MB-231): 1.23 µM
Cc1ccc(-c2c3c(nc4cnc5ccccc5c24)-c2ccccc2OC3)cc1 [listing 3 of 3 here] | – | – | – | – | – | – | Ratio [5]: 1.25; inhibition [6]: 38.3%; inhibition [4]: 11.1%
Cc1c2c(nc3cnc4ccccc4c13)-c1cc(Cl)ccc1OC2 | > 10 | > 10 | > 10 | > 10 | > 10 | > 10 | –
Fc1ccc2c(c1)-c1nc3cnc4ccccc4c3cc1CO2 [listing 3 of 3 here] | 1.85 | 1.87 | – | 2.19 | – | 2.2 | GI50 (PC-3): 2.79 µM; GI50 (ACHN): 3.21 µM
COc1cccc2c1C(=O)c1c(O)c3c(c(O)c1C2=O)C[C@@](O)(C(=O)CO)C[C@@H]3O[C@H]1C[C@H](N)[C@H](O)[C@H](C)O1 [DOXORUBICIN] | 0.086 | 0.09 | 0.076 | 0.077 | 0.08 | 0.068 | –
Clc1ccc2c(c1)-c1nc3cnc4ccccc4c3cc1CO2 [listing 3 of 3 here] | – | – | – | – | – | – | GI50 (NUGC-3): 1.16 µM; GI50 (NCI-H23): 0.9 µM; GI50 (PC-3): 1.67 µM; GI50 (HCT-15): 1.09 µM; GI50 (ACHN): 1.08 µM; GI50 (MDA-MB-231): 1.05 µM
Cc1ccc(-c2c3c(nc4cnc5ccccc5c24)-c2cc(Cl)ccc2OC3)cc1 | > 10 | > 10 | > 10 | > 10 | > 10 | > 10 | –
Cc1c2c(nc3cnc4ccccc4c13)-c1cc(F)ccc1OC2 | > 10 | > 10 | > 10 | > 10 | > 10 | > 10 | –
c1ccc2c3c(ccc2c1)OCc1cc2c(cnc4ccccc42)nc1-3 | > 10 | > 10 | > 10 | > 10 | > 10 | > 10 | –
